Screening data deposited in PubChem BioAssay by several laboratories.
Arr AP2 block – inhibitors of beta-arrestin/AP2 binding, primary screen, biochemical, GPCR trafficking, flow cytometry. beta-arrestin 1 C-terminal peptide binding to AP2 beta2-adaptin appendage (human). FITC-arrestin peptide / GST-AP2 beads; AP2 beta2 appendage carries R879A mutation. inhibition, % at 10 µM. 340,000 compounds, 0.31% hits. AID 504490, 2011;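 active = inhibition above a set limit, near 3 SD of compounds lacking own fluorescence, cut at about 54% in these data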
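System: GST-AP2 R879A glutathione beads. Medium: PBS with 0.05% Tween 20 and 0.1% BSA. Also added: FITC-arrestin peptide, 50 nM. Incubation: 12 min plus 1 h, RT. Measured by: high-throughput flow cytometry of beads, ex 488, em 535 nm. Evaluation: percent drop in bead-associated FITC signal.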
PfHsp90 yeast 2 – growth inhibition of PfHsp90-expressing yeast, primary screen, antimalarial PfHsp90 inhibitor project, S. cerevisiae, BacTiter-Glo luminescence, single point, set 2. 310,000 compounds, 0.32% hits. AID 504621, 2011. inhibition, % at 9.4 µM. BacTiter-Glo ATP, 48 h; yeast lacking PDR1 and PDR3 efflux regulators;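 active = every replicate shows inhibition above about 80%, whatever the replicate mean, limit read from the data; inconclusive = mean inhibition reaches the set limit but some replicate falls short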
N-glyco inh – increase of ERlucT glycosylation luciferase signal, primary screen, N-linked glycosylation inhibitor project, D54 ERlucT cells, luminescence, set 2 | 360,000 compounds, 0.23% hits | reporter increase, % at 12.5 µM | D54 ERlucT glycosylation luciferase reporter, 24 h; percent of 100 nM tunicamycin response | AID 588692, 2011;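 active = mean luciferase reporter signal, scaled so untreated is 0 and the glycosylation-blocking control 100, at or above a set limit in every replicate; inconclusive = mean reaches the limit but not every replicate does; inactive = mean below the limit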;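 note: luciferase carries N-glycosylation sites so blocking glycosylation raises the light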
Rtt109 Vps75 – inhibitors of C. albicans Rtt109/Vps75 HAT, primary screen, biochemical, ThioGlo CoA-SH fluorescence, plate reader | Histone acetyltransferase RTT109 (Candida albicans (strain SC5314 / ATCC MYA-2876)), … | purified Rtt109/Vps75, 4 h | inhibition, % at 34.9 µM | 330,000 compounds, 0.16% hits | AID 540336, 2011;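 active = inhibition of at least 50% in every replicate; inconclusive = best replicate reaches 50% inhibition but some replicates fall short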
Target sequence (Q5AAJ8 whole entry, looked up): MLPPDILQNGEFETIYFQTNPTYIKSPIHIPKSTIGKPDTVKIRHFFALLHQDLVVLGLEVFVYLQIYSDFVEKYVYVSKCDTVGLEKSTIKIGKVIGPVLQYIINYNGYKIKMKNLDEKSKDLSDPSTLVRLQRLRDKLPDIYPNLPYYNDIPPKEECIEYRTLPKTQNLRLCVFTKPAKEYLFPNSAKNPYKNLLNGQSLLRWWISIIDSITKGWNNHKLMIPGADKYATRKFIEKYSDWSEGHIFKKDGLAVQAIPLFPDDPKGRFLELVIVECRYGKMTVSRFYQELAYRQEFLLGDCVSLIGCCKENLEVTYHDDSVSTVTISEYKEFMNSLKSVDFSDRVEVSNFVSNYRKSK
HIV Env fusion – inhibitors of HIV-1 Env-driven cell-cell fusion, primary screen, HeLa-JRFL effector, CEM21 target cells, luciferase; inhibition, % at 12.3 µM; 360,000 compounds, 1.1% hits; AID 651610, 2012;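 active = mean replicate inhibition score of at least 50 and every replicate individually at or above 50; inconclusive = only one of the two criteria met; inactive = mean below 50 and not all replicates reaching 50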
PAX8 inh HTS – inhibitors of PAX8-driven TPO luciferase reporter, primary screen, RMG-I cells, single concentration | SteadyGlo, 24 h | 360,000 compounds, 1.2% hits | AID 652154, 2013 | inhibition, % at 12.6 µM;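 active = mean replicate inhibition at least 60% with every replicate also reaching 60%; inconclusive = only one of the two criteria is met; inactive = mean below 60% and not all replicates reaching 60%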;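 note: luciferase light reporting Pax8 driven TPO promoter activity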
Hits are given with their value; n = inactive; u = inconclusive; x = no result given; [ ] = dose if it differs, or a comment. Sampled rows, rich in hits. Any-hit rate of the full collection: about 2.3%.

SMILES	Arr AP2 block	PfHsp90 yeast 2	N-glyco inh	Rtt109 Vps75	HIV Env fusion	PAX8 inh HTS
C[C@@]12C(=O)OC(=O)[C@]1(C)C1CCC2O1	n	n	n	n	105	112
COc1ccc(S(=O)(=O)N(C)C[C@H]2OCc3cn(nn3)CCCC(=O)N([C@H](C)CO)C[C@H]2C)cc1	x	x	x	x	x	n
Cc1ccc(S(=O)(=O)N(C)C[C@@H]2OCCCC[C@@H](C)Oc3ccc(NC(=O)Nc4cccc5ccccc45)cc3C(=O)N([C@@H](C)CO)C[C@H]2C)cc1	x	x	x	x	n	n
CCCNC(=O)COC(=O)/C=C/c1ccco1	n	n	n	n	x	87.7
COc1cc(CNc2ncnc3c2ncn3[C@H]2CN(Cc3ccc(C(=O)O)cc3)C[C@@H](CO)O2)cc(OC)c1OC	x	x	n	x	n	n
O=C1C(Cl)=C(NCCc2ccccc2)C(=O)c2ccccc21	n	116	n	n	n	n
Cc1nc(SCC(=O)Nc2nc3ccccc3s2)c(C#N)c(C)c1C	n	n	n	n	63	108
O=C1CCCC2=C1C1(CCCCC1)N=C(Nc1nc3ccccc3o1)N2	n	x	47.1	n	n	n
Cc1cc(C(=O)N/N=C/c2c3ccccc3cc3ccccc23)n[nH]1	n	n	45	n	n	n
C[C@@H]1CCCCO[C@@H](CN(C)C(=O)NC2CCCCC2)[C@H](C)CN([C@@H](C)CO)C(=O)c2cc(NC(=O)Nc3ccc(C(F)(F)F)cc3)ccc2O1	x	x	x	x	n	76.4
COc1ccc(S(=O)(=O)N(C)C[C@@H]2OCCCC[C@@H](C)Oc3ccc(NS(=O)(=O)c4ccc(C)cc4)cc3C(=O)N([C@H](C)CO)C[C@@H]2C)cc1	x	x	x	x	n	n
CCC(=O)N(C)C[C@H]1Oc2ncc(C#CCC(C)C)cc2C(=O)N([C@@H](C)CO)C[C@@H]1C	x	x	x	x	n	x
CC(O)C(NS(=O)(=O)c1ccc(Cl)cc1)C(=O)OCC(=O)c1ccc2c(c1)NC(=O)CO2 (stereo not drawn)	n	x	n	n	n	n
CCCC#Cc1cnc2c(c1)C(=O)N([C@@H](C)CO)C[C@H](C)[C@H](CN(C)S(C)(=O)=O)O2	x	x	x	x	n	x
C[C@@H]1CN([C@@H](C)CO)C(=O)c2cc(N(C)C)ccc2O[C@@H]1CN(C)Cc1ccc(Oc2ccccc2)cc1	x	x	x	x	n	84
COc1ccc(N(C(=O)c2ccco2)C(C(=O)NC2CCCC2)c2ccc(C)cc2)c(OC)c1 (stereo not drawn)	n	n	n	n	n	n
Cc1ccc([N+](=O)[O-])cc1NC(=O)c1ccccc1	n	n	n	n	n	n
CC(C)C#Cc1cnc2c(c1)C(=O)N([C@H](C)CO)C[C@H](C)[C@H](CN(C)Cc1ccc3c(c1)OCO3)O2	x	x	x	x	n	n
COc1ccc(S(=O)(=O)N(C)C[C@@H]2Oc3ccc(NC(=O)Nc4ccc(C(F)(F)F)cc4)cc3CC(=O)N([C@H](C)CO)C[C@H]2C)cc1	x	x	x	x	n	n
CC(C)C1C(=O)N(Cc2cn(CCC3OCCCO3)nn2)CCS(=O)(=O)N1Cc1ccc(-c2ccc(Cl)nc2)cc1 (stereo not drawn)	x	x	n	x	n	74
O=C1C=CC(=Nc2ccc(F)cc2)O1	n	119	n	n	n	n
COC(=O)C1=C(C)N(Cc2cccc(C(F)(F)F)c2)C(=NCc2ccc(OC)cc2)NC1c1ccc(F)cc1 (stereo not drawn)	x	x	x	x	n	n
O=C(Nc1ccc(F)cc1)N1CCCCN2[C@H](CO)[C@@H](c3ccc(C#Cc4ccccc4)cc3)[C@H]2C1	x	x	x	x	x	n
Cc1ccccc1C(=O)NC(NC(=S)Nc1ccc(S(N)(=O)=O)cc1)C(Cl)(Cl)Cl (stereo not drawn)	n	n	n	58.3	n	n
COc1ccc(C(=O)Nc2ccc(CN3C(=O)[C@]4(O[C@H](CC(=O)N5Cc6ccccc6C[C@H]5CO)[C@@H]([Si](C)(C)c5ccc(OC)cc5)[C@@H]4C)c4ccccc43)cc2)cc1	x	x	x	x	n	91.7
